Bioassay records deposited in PubChem by Broad Institute.
Only some compounds are listed: those with a hit (about 2.5% of all), similar ones and a draw of the others.
SR-BI DiI-HDL act: activators of SR-BI mediated DiI-HDL uptake, primary screen, ldlA[mSR-BI] CHO cells, DiI fluorescence; 3 h; 100 = double the neutral-control signal; activation, % at 12.5 µM; 320,000 tested, 0.096% active;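 active = mean replicate activation of at least 60% and every replicate at or above 60%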
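Assay system: CHO ldlA[mSR-BI] cells, LDL receptor-null, SR-BI overexpressing; medium: Ham's F12 with 0.5% BSA, HEPES 25 mM, pH 7.4; also added: DiI-HDL 10 µg/mL; timing: 3 h uptake period with compound, 37 °C; signal: DiI fluorescence, bottom read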
DYRK1A inh: rat Dyrk1A kinase inhibitors, primary screen, biochemical, single point, plate reader. Dual specificity tyrosine-phosphorylation-regulated kinase 1A (Rattus norvegicus), Q63470. inhibition, % at 12.5 µM. 310,000 tested, 0.43% active. ADP-Glo luminescence, NFATc1 peptide
SR-BI DiI inh: inhibitors of SR-BI mediated HDL lipid uptake, primary screen, ldlA[mSR-BI] cells, fluorescence, single point. inhibition, % at 12.5 µM. ldlA[mSR-BI] CHO cells, DiI-HDL uptake fluorescence, 3 h. 320,000 tested, 0.96% active. Scavenger receptor class B member 1 (Mus musculus), Q61009. AID 488896, 2010;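 active = mean replicate inhibition of at least 70% and a set share of replicates each scoring 70 or more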
Target sequence (Q61009 whole entry, looked up): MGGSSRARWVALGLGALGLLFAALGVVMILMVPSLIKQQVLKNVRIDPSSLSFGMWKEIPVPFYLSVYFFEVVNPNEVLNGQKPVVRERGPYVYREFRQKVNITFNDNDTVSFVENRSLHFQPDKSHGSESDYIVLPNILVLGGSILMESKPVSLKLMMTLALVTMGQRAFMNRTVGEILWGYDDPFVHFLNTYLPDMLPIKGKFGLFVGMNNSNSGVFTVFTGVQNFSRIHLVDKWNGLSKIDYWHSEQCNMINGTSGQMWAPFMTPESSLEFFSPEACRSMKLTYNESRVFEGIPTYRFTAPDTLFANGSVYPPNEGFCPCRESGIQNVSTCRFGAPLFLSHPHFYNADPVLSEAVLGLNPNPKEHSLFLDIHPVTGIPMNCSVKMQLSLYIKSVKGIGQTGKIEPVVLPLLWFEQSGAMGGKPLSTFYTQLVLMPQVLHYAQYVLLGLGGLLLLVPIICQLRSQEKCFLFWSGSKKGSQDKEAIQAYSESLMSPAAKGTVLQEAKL
NSD2 HMT inh: NSD2 histone methyltransferase inhibitors, primary screen, biochemical, AlphaScreen, single concentration, set 2. Histone-lysine N-methyltransferase NSD2 (Homo sapiens), O96028. inhibition, % at 12.5 µM. 310,000 tested, 0.54% active. AID 743445, 2014. NSD2 peptide methylation, 120 min
CDK5 inh: inhibitors of human CDK5/p35 kinase, primary screen, biochemical, single concentration | 330,000 tested, 0.01% active | inhibition, % at 10 µM | Recombinant CDK5/p35, ADP-Glo luminescence, 60 min;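 active = highest replicate inhibition of at least 50% and at least 75% of replicates reaching 50%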
dFosB act: activators of delta FosB homodimer, primary screen, biochemical, fluorescence polarization, TAMRA-CDK5 oligo, single point | Protein FosB (Mus musculus), P13346 | purified delta FosB; percent of positive-control signal above neutral wells | activation, % at 25 µM | 340,000 tested, 0.99% active;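 active = mean activation above about 17%, with every replicate also reaching it, limit read from the data, passing the limit was not always enough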
Hits are given with their value. Rule as the data show it, unless noted: active = inhibition above about 50%; inactive = the rest.

What do the screens show for `COc1ccccc1NC(=O)/C=C/c1cc([N+](=O)[O-])ccc1OC(F)F`?
DYRK1A inh: inactive; NSD2 HMT inh: inactive; CDK5 inh: inactive; dFosB act: inactive

What do the screens show for `COCC(=O)N(Cc1ccccc1)c1ccccc1C(=O)Nc1cc(OC)ccc1OC`?
NSD2 HMT inh: inactive

What do the screens show for `COc1ccc(CN2CCN(C(=O)C3CCN(S(=O)(=O)c4cccs4)CC3)CC2)c(OC)c1OC`?
SR-BI DiI-HDL act: inactive; DYRK1A inh: inactive; SR-BI DiI inh: 76; NSD2 HMT inh: inactive; CDK5 inh: inactive; dFosB act: inactive

What do the screens show for `O=[N+]([O-])c1ccc(-c2ccc(/C=N/Nc3nc(N4CCCCC4)nc(N4CCCCC4)n3)o2)cc1`?
SR-BI DiI-HDL act: inactive; DYRK1A inh: inactive; SR-BI DiI inh: inconclusive; NSD2 HMT inh: inactive; CDK5 inh: inactive; dFosB act: inactive

How did CCC(C)C(NC(=O)c1ccccc1NC(=O)c1ccco1)C(=O)NNC(=O)c1ccc(OC)cc1 (centres undefined) do in these assays?
SR-BI DiI-HDL act: inactive; DYRK1A inh: inactive; SR-BI DiI inh: inactive; NSD2 HMT inh: inactive; CDK5 inh: inactive; dFosB act: inactive

What do the screens show for `COc1ccc(-c2[nH]ncc2N=Nc2cc(C)cc(C)c2)cc1`?
SR-BI DiI-HDL act: inactive; DYRK1A inh: inactive; SR-BI DiI inh: 83.6; NSD2 HMT inh: inactive; CDK5 inh: inactive; dFosB act: inactive

How did Fc1ccc(-c2n[nH]c(=S)n2N=Cc2cccc(OCc3ccccc3)c2)cc1 do in these assays?
NSD2 HMT inh: inactive

Results for CC(C)OCCCN1CC(=O)N2C(c3cccc([N+](=O)[O-])c3)c3[nH]c4ccccc4c3C[C@H]2C1=O (some centres undefined) ?
SR-BI DiI-HDL act: inactive; DYRK1A inh: inactive; SR-BI DiI inh: 81; NSD2 HMT inh: inactive; CDK5 inh: inactive; dFosB act: inactive

What do the screens show for `CC(=O)N(C1=C(N)C(=O)c2ccccc2C1=O)C(C)C`?
SR-BI DiI-HDL act: inactive; DYRK1A inh: inactive; SR-BI DiI inh: inactive; NSD2 HMT inh: 81; CDK5 inh: inactive; dFosB act: inactive

What do the screens show for `Cc1ccccc1-n1c(SCC(=O)N/N=C/C=C/c2ccccc2[N+](=O)[O-])nc2ccccc2c1=O`?
SR-BI DiI-HDL act: inactive; DYRK1A inh: inactive; SR-BI DiI inh: 78.7; NSD2 HMT inh: inactive; CDK5 inh: inactive; dFosB act: inactive

What do the screens show for `C/C(=N\NC(=O)c1nnn(-c2nonc2N)c1-c1ccc2c(c1)OCO2)c1ccc(F)cc1`?
SR-BI DiI-HDL act: inactive; DYRK1A inh: inactive; SR-BI DiI inh: inactive; NSD2 HMT inh: inactive; CDK5 inh: inactive; dFosB act: inactive

What do the screens show for `Cc1cc(C)cc(NC(=O)CCn2c(=O)c3cccn3c3ccccc32)c1`?
SR-BI DiI-HDL act: inactive; SR-BI DiI inh: 81; NSD2 HMT inh: inactive; dFosB act: inactive

How did CCCCNc1c(-c2ccc(SC3CCCCC3)c(OC)c2)nc2ccc(Cl)cn12 do in these assays?
SR-BI DiI-HDL act: inactive; DYRK1A inh: inactive; SR-BI DiI inh: 75; CDK5 inh: inactive; dFosB act: inactive

What do the screens show for `O=C(N/N=C/c1cn(-c2cccs2)nc1-c1ccccc1)c1ccccc1O`?
SR-BI DiI-HDL act: inactive; DYRK1A inh: inactive; SR-BI DiI inh: 86; NSD2 HMT inh: inactive; CDK5 inh: inactive; dFosB act: inactive

What do the screens show for `Cc1ccc(S(=O)(=O)N2CCOCC2)cc1C(=O)OCC(=O)Nc1ccc2[nH]c(=O)[nH]c2c1`?
SR-BI DiI-HDL act: inactive; DYRK1A inh: inactive; SR-BI DiI inh: inactive; NSD2 HMT inh: inactive; CDK5 inh: inactive; dFosB act: inactive

What do the screens show for `Cc1c2cc[n+](CCN3CCCCC3)cc2c(C)c2c1[nH]c1ccc(O)cc12`?
SR-BI DiI-HDL act: inactive; DYRK1A inh: inactive; SR-BI DiI inh: inactive; NSD2 HMT inh: inactive; CDK5 inh: inactive; dFosB act: 89

Results for O=C(Nc1ccc(S(=O)(=O)N2CCc3ccccc32)cc1)c1ccc2c(c1)OCO2 ?
SR-BI DiI-HDL act: inactive; DYRK1A inh: inactive; SR-BI DiI inh: inactive; NSD2 HMT inh: inactive; CDK5 inh: inactive; dFosB act: inactive

How did Cc1nn(-c2ccccc2)c(C)c1/C=N/NC(=O)c1cc(-c2ccc(Cl)s2)[nH]n1 do in these assays?
SR-BI DiI-HDL act: inactive; DYRK1A inh: inactive; SR-BI DiI inh: inactive; NSD2 HMT inh: inactive; CDK5 inh: inactive; dFosB act: inactive

What do the screens show for `Cc1cc(C)c2nc(N(CCCN(C)C)C(=O)c3ccc4c(c3)OCCO4)sc2c1`?
SR-BI DiI-HDL act: inactive; DYRK1A inh: inactive; SR-BI DiI inh: inactive; NSD2 HMT inh: inactive; CDK5 inh: inactive; dFosB act: 31
